Screening results: PubChem, several laboratories
Only some compounds are listed: those with a hit (about 2.2% of all), similar ones and a draw of the others.
bCat KO growth: beta-catenin-lacking colon tumor cell growth suppression; HCT116 beta-catenin knockout viability, CellTiter-Glo, 60 h; stronger effect = lower value; viability, % at 10 µM; hit rate 1.5% among 140,000; AID 818;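 active = viability at or under a set limit, the compound median less 4 SD, cut at about 6% in these data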
sdo1 growth: compounds rescuing growth of sdo1-depleted yeast, bone marrow failure model; S. cerevisiae sdo1-depleted JHY4D growth rescue, OD600 30 h; stronger effect = higher value; pdr5 snq2 efflux-pump mutant strain; z-score at 10 µM; hit rate 0.21% among 140,000;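 active = z-score above 3 at both the 24 hr and the 30 hr optical density reads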
Autophagy mod: alters autophagy in cells; calls only at 10 µM (by protocol); hit rate 0.98% among 190,000; AID 463193; MEF GFP-LC3 puncta imaging; test concentration mostly 10 µM;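 active = percentage of spot-positive cells more than 3 SD above its plate mean, without a fluorescence outlier flag or 80% toxicity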
HCT116 PTEN-null: growth suppressors of cells with PTEN tumor suppressor deletion; HCT116 PTEN-null viability, CellTiter-Glo, 60 h; stronger effect = lower value; viability, % at 10 µM; hit rate 1.2% among 140,000; AID 827;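 active = viability at or below a set limit, 4 SD under the median of all tested compounds, cut at about 3.7% in these data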;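 note: PTEN knockout HCT116 line with beta catenin targeted HCT116 as companion control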
Dynein transport: blocks dynein driven cargo transport along microtubules; 3617.4 mouse cells, GR-EGFP nuclear translocation imaging; test concentration mostly 20 µM; stimulated with dexamethasone, 1 µM; stronger effect = lower value; z-score, hits read low; AID 1381; hit rate 0.47% among 220,000;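 active = plate z-score of nuclear minus cytoplasmic receptor signal below a set negative limit, without overly bright fluorescence or cell loss, cut at about -3.5 in these data, passing the limit was not always enough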;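 note: z-score of nuclear minus cytoplasmic ring GR-EGFP intensity difference per well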
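medium = tetracycline-free induction medium containing charcoal-stripped FBS | probe or stimulus = dexamethasone, 1.0 µM final | timing = 48 h induction, then 1 h compound, then 30 min agonist, 37 °C | detection = automated 10x imaging of fixed Hoechst-stained cells | read-out basis = nuclear versus cytoplasmic GR-EGFP signal, averaged per well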
A number is an active result; 0 = inactive; - = no result shown; + = active, no number.

SMILES	bCat KO growth	sdo1 growth	Autophagy mod	HCT116 PTEN-null	Dynein transport
Cc1cccc(-n2nc([N+](=O)[O-])c(=NC3CCN(Cc4ccccc4)CC3)n2O)c1	-	-	0	-	0
O=C(CN(Cc1cccs1)C(=O)CNS(=O)(=O)c1ccccc1)NC1CCCC1	-	-	0	-	0
Cc1ccc2cc3c(N)c(C(=O)Nc4c(C)[nH]c(=O)[nH]c4=O)sc3nc2c1	0	0	+	0	0
C/C(=N\NC(=O)C(C)n1nc(C)c([N+](=O)[O-])c1C)c1ccccc1O (centres undefined)	6.1	0	0	0	0
O=C(NCc1ccccn1)c1c(O)c2cccc3c2n(c1=O)CC3	0.9	0	0	0.6	0
COc1ccc(CNCc2cc3c(C(C)(C)C)nn(-c4ccccc4)c3[nH]c2=O)cc1	0.5	0	0	0.6	0
CC[n+]1c(C=C2C=C(C)OC(C)=C2)sc2ccccc21	-	-	+	-	0
COc1ccc([N+](=O)[O-])cc1NC(=O)C1CCCCC1C(=O)O (centres undefined)	0	0	0	0	0
Cc1c2c(nc3c(C)cccc13)OC(C)C2 (centres undefined)	0	0	+	0	0
O=C(Cn1c(NCCO)nc2ccccc21)NCCc1ccccc1	0	0	0	0	0
CCN(CC)S(=O)(=O)c1ccc(NC(=O)Nc2cccc(C(F)(F)F)c2)cc1	1.4	0	0	1.8	0
O=C(O)c1cccc(NC(=S)NC(NC(=O)c2cccc([N+](=O)[O-])c2)C(Cl)(Cl)Cl)c1 (centres undefined)	-	-	-	-	0
CCCc1nnc(NC(=O)COC(=O)c2cc(C)nc3ccccc23)s1	0	0	0	0	0
O=C(Nc1ccc(Cl)cc1)NC1CCCCC1Cc1ccco1 (centres undefined)	0	0	0	0	0
COc1ccc(C(=O)N(C)c2c(C)n(C)n(-c3ccccc3)c2=O)cc1OC	-	-	+	-	0
CCn1c(SCc2nc3ccccc3[nH]2)nnc1-c1ccccc1OC	0	0	0	0	0
CC[n+]1c(/C=C2/C=C(C)CC(C)C2)sc2ccccc21 (centres undefined)	-	-	0	-	0
CN(C)CCNc1ncnc2c1sc1nc(N3CCOCC3)c3c(c12)CC(C)(C)SC3	1.7	0	0	1.8	0
CCOC(=O)c1c(C)nc2c(c1-c1cc(OC)c(OC)c(OC)c1)C(=O)c1ccccc1-2	0	0	0	0	0
CCOC(=O)c1c(NC(=O)C2COc3ccccc3O2)sc2c1CCN(Cc1ccccc1)C2 (centres undefined)	0	0	0	0	0
CC/C(=N/Nc1cccc(C)c1)c1cnnc(SC)n1	0	0	+	0	0
Cc1cc(C)nc(SCc2nnc(SCC(N)=O)o2)n1	-	-	0	-	0
Nc1[nH]n2c(=O)cc(-c3ccccc3)nc2c1N=Nc1ccc(S(N)(=O)=O)cc1	-	-	0	-	0
Cc1ccc(Nc2nc(N)nc(CN3CCN(Cc4ccc5c(c4)OCO5)CC3)n2)cc1Cl	0.9	0	+	1.5	0
CCOC(=O)N1CCN(C(=O)/C(=C/c2cccc3ccccc23)NC(=O)c2ccc(OC)c(OC)c2)CC1	0	0	0	0	0
SMILES	bCat KO growth	sdo1 growth	Autophagy mod	HCT116 PTEN-null	Dynein transport
Cc1ccc(S(C)(=O)=NC(=O)NC(=O)c2c(F)cccc2Cl)cc1 (centres undefined)	-	-	-	-	0
c1cc2c(cc1C1CCCCC1)c1c3n2CCN=C3CCC1	2.1	0	0	0	0
CCC(C)c1ccc(NC(=S)NC2CCN(Cc3ccccc3)CC2)cc1 (centres undefined)	1.9	0	0	1.1	0
CC(C)(C)C(=O)NC(=S)NNC(=O)c1sc2ccccc2c1Cl	3.0	0	0	0	0
CC(C)CC(CO)N1CCN(C(=O)c2ccc(C(C)(C)C)cc2)CCC1=O (centres undefined)	0	0	0	0	0
O=C(NCCCN1CCN(c2ccccc2F)CC1)Nc1ccccc1[N+](=O)[O-]	-	-	0	-	0
Cc1cccn2c(CN(C)CCC3CCCCO3)c(C(=O)N3CCCCC3)nc12 (centres undefined)	-	-	0	-	0
O=[N+]([O-])c1ccc(-c2ccc(/C=N/Nc3nc(NCc4ccccc4)nc(N4CCOCC4)n3)o2)cc1	-	-	+	-	0
CC(C(=O)NC1CCCC1)N(Cc1ccc2c(c1)OCO2)C(=O)c1snc(C(N)=O)c1N (centres undefined)	0	0	+	0	0
COCCN(C(=O)Cn1nnc2ccccc21)C(C(=O)NC1CCCC1)c1cccc(OC)c1OC (centres undefined)	0	0	0	0	0
CCCCC[n+]1ccn(C2=C([O-])c3ccccc3C(=O)/C2=N\S(=O)(=O)c2ccc(Br)cc2)c1	-	-	-	-	0
Cc1ccc(NC(=O)C2CCN(S(=O)(=O)c3cnc[nH]3)CC2)nc1	0	0	0	0	0
CCCN(CCC)CC(O)Cn1cc(/C=C/C(=O)c2cccs2)c2ccccc21 (centres undefined)	1.2	0	0	1.3	0
O=c1c2ccc([N+](=O)[O-])c3cccc(c32)c2nc3ccccc3n12	0	0	+	0	0
O=C(Nc1ccccc1N1CCN(c2ccccc2)CC1)C12CC3CC(CC(C3)C1)C2	0	0	+	0	0
CCCCC(CC)Cn1c(O)c(/C=C2\C=NN=C2c2ccccc2)sc1=S (centres undefined)	2.1	0	0	1.6	0
COc1ccc(NC(=O)Cn2ncc(Cl)c(Cl)c2=O)cc1S(=O)(=O)N1CCOCC1	0.9	0	0	0.6	0
CCCC[n+]1ccn(C2=C([O-])c3ccccc3C(=O)/C2=N\S(=O)(=O)c2ccccc2)c1	2.1	0	0	1.6	0
Cc1ccc(NC(=O)Nc2cccc([N+](=O)[O-])c2)cc1F	0	0	0	0	0
Cc1nc(-n2[nH]c3c(c2=O)CCCC3)[nH]c(=O)c1Cc1ccccc1	5.3	0	+	3.2	0
Cc1cccc(NC(=S)NC(=O)/C=C/c2ccco2)c1	-	-	+	-	0
CC(C)(C)NC(=O)C(Cc1ccccc1)NS(=O)(=O)c1cccc2nsnc12 (centres undefined)	0	0	+	0	0
O=C(NCc1ccccc1)C(Cc1ccccc1)NS(=O)(=O)c1cccc2nsnc12 (centres undefined)	0	0	0	0	0
CCOC(=O)c1c(NC(C)=O)sc2c(OCC(O)CNC(C)(C)C)c(Br)ccc12 (centres undefined)	-	-	+	-	0
COC(=O)/C=C/S(=O)(=O)c1ccc(NC(C)=O)cc1	0	0	0	0	-3.9
SMILES	bCat KO growth	sdo1 growth	Autophagy mod	HCT116 PTEN-null	Dynein transport
COc1cccc(Nc2nc(NCC3CCCO3)c3ccccc3n2)c1 (centres undefined)	1.3	0	0	1.2	0
Cc1ccc2[nH]c3c(NCCN4CCOCC4)ncnc3c2c1	0	0	0	0	0
C/C(=N\NC(=O)c1cc(-c2cccs2)nc2ccccc12)c1ccccn1	-	-	+	-	0
CCc1cc2c(SCC(=O)c3ccc(C)cc3)ncnc2s1	0	0	0	0	0
Cc1ccc(C(=O)c2oc3ccccc3c2NC(=O)c2cc(-c3cc(C)ccc3O)n[nH]2)cc1	-	-	-	-	0
N#C/C(=N\Nc1cccc(C(F)(F)F)c1)C(=O)c1csc(-c2cccnc2)n1	-	-	-	-	0
Clc1ccc2c(c1)C(N1CCNCC1)Cc1ccccc1S2 (centres undefined)	1.5	0	+	1.7	0
COc1ccc2c(c1)[nH]c1c(N3CCSCC3)ncnc12	-	-	-	-	0
